Source: PubChem
A selection: hits, their analogues and other compounds. The true share with any hit is near 3.1%.
SENP8 block-1: SENP8 protease inhibition; Q96LD8; purified SENP8, Z-RLRGG-aminoluciferin cleavage, luminescence; inhibition, % at 10 µM; 330,000 tested, 1.2% active; in the data active means inhibition above about 50%
Target sequence (Q96LD8 whole entry, looked up): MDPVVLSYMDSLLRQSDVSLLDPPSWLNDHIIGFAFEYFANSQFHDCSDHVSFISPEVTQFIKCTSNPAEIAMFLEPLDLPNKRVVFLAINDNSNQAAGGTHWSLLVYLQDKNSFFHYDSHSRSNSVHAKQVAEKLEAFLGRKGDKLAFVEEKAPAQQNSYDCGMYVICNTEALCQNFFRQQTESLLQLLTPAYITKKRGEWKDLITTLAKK
SENP6 inh: blocks the human protease SENP6; Q9GZR1; Recombinant SENP6 catalytic domain, aminoluciferin luminescence; inhibition, % at 10 µM; 330,000 tested, 1.8% active;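 active means inhibition above about 50% at the single tested dose, limit read from the data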;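 further: plate controls were DMSO wells with enzyme for no effect and DMSO wells lacking enzyme for full effect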
SENP8 block-2: inhibitors of human SENP8 protease; 360,000 tested, 0.64% active; recombinant SENP8, Nedd8 substrate fluorescence; inhibition, % at 20 µM; Q96LD8; in the data active means inhibition mostly above about 40%, no sharp cut-off; inactive means mostly below about 27%
UBC13 polyUb: human UBC13 polyubiquitination inhibition. inhibition, % at 20 µM. P61088. 330,000 tested, 0.47% active. UBC13 polyubiquitin chain formation, TR-FRET. AID 485273; in the data active means inhibition above about 45%, passing the limit was not always enough
Apaf1 inhib: blocks human Apaf-1 apoptosome activity | O14727 | reconstituted apoptosome caspase-3 activity, DEVD-Rh110 fluorescence | inhibition, % at 20 µM | 330,000 tested, 0.71% active; active means inhibition of at least 40% at 20 µM;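 further: plate controls were DMSO wells for no effect and DEVD-CHO caspase inhibitor wells for full effect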
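System: Apoptosome proteins | Medium: Hepes pH 7.5 with detergent and BSA | Also added: Cytochrome c trigger plus (Z-DEVD)2-Rh110 caspase-3 substrate | Incubation: 30 min compound preincubation, 50 min activation, room temperature | Detection: Rhodamine 110 fluorescence at Ex 480/Em 540 nm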
SENP7 inh: SENP7 protease inhibition; AID 434973; inhibition, % at 5 µM; recombinant SENP7, Z-RLRGG-aminoluciferin luminescence, 40 min; 330,000 tested, 1.5% active; Q9BQF6;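 active means inhibition above about 50% at the single test dose, limit read from the data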;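 further: plate controls were DMSO with enzyme for no effect and no enzyme buffer wells for full effect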
SENP8 confirm: human SENP8 inhibition, confirmed. 6,200 tested, 40% active. inhibition, % at 12.5 µM. Recombinant SENP8, Z-RLRGG-aminoluciferin luminescence, 60 min. shares compounds with SENP7 inh;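 active means mean inhibition across replicates above about 50%, limit read from the data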
SENP6 conf: confirmation of human SENP6 protease inhibitors | shares compounds with SENP7 inh | recombinant SENP6, Z-RLRGG-aminoluciferin luminescence | inhibition, % at 12.5 µM | 6,200 tested, 58% active | AID 488915
SENP7 conf: confirmation of human SENP7 protease inhibitors. recombinant SENP7, Z-RLRGG-aminoluciferin luminescence, 40 min. 6,200 tested, 69% active. shares compounds with SENP7 inh. AID 488917. inhibition, % at 12.5 µM
Casp3 select: caspase-3 inhibition (SENP selectivity assay) | shares compounds with SENP7 inh | purified caspase-3, Z-DEVD-aminoluciferin luminescence, 60 min | inhibition, % at 12.5 µM | 6,200 tested, 60% active;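 active means mean inhibition above about 50%, limit read from the data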;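 further: plate controls were enzyme with DMSO for no effect and wells without caspase-3 for full effect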
Target sequence (P42574 28-227 limits assumed): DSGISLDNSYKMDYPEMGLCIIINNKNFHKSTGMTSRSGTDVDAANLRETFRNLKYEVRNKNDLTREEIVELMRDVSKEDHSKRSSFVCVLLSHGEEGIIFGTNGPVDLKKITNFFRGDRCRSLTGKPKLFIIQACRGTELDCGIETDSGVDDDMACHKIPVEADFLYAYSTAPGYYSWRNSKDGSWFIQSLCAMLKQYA
Luc interf: counter-screen for SENP inhibitors: luminescence interference; shares compounds with SENP7 inh; Pre-incubated SENP8/Z-RLRGG-aminoluciferin, luciferase luminescence interference; inhibition, % at 12.5 µM; 6,200 tested, 39% active; AID 488919;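 active means mean inhibition above about 50% when retested at one dose, limit read from the data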;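 further: plate controls were DMSO wells with completed reaction for no effect and substrate without enzyme for full effect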
Starred values were filed as active, the others as inactive; i = inactive; . = no result shown.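 How the source made its calls, unless noted: active means mean inhibition above about 50% in the one-dose retest (limit read from the data); inactive means the rest.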

SMILES	SENP8 block-1	SENP6 inh	SENP8 block-2	UBC13 polyUb	Apaf1 inhib	SENP7 inh	SENP8 confirm	SENP6 conf	SENP7 conf	Casp3 select	Luc interf
O=C(Nc1ccc2ccccc2n1)c1ccccc1	87*	88*	19	3	1	93*	85*	85*	98*	89*	89*
c1ccc2sc(-c3ccncc3)nc2c1	36	68*	-14	-7	-2	67*	28	55*	83*	80*	35
CCN(CC(=O)Nc1c(F)cccc1F)C(=O)C1CCN(C(=O)c2ccc(F)cc2)CC1	0	-5	2	-4	6	2	.	.	.	.	.
O=C(N/N=C/c1ccc(-c2ccc([N+](=O)[O-])cc2)o1)c1cccnc1	-3	-6	-61	-14	-17	2	.	.	.	.	.
O=c1c2c(nc3cc(-c4ccc(Cl)cc4)[nH]n13)CCS2	85*	88*	-397	9	5	73*	-2	2	4	24	12
O=c1oc(-c2cccs2)nc2sc3c(c12)CCCCC3	39	55*	9	5	-1	5	15	9	2	24	6
COC(=O)c1ccc(COc2ccc3c(C)c(C)c(=O)oc3c2)o1	54*	39	-276	11	7	30	11	10	4	0	2
CC1(C)Cc2cccc(OCC(=O)OCC(=O)Nc3ccc(S(N)(=O)=O)cc3)c2O1	.	.	12	.	.	.	.	.	.	.	.
N/C(=N/OC(=O)c1ccccc1Cl)c1nonc1N	96*	97*	-1	7	6	99*	100*	101*	104*	99*	98*
OC(c1ccccc1)c1ncc(-c2cccc(F)c2)[nH]1 (stereo not drawn)	.	.	4	.	.	.	.	.	.	.	.
CCCS(=O)(=O)NC(=O)C1(C)CCCN(C(=O)c2oc3ccccc3c2C)C1 (stereo not drawn)	.	.	-53	.	.	.	.	.	.	.	.
COCCN(C(=O)COC(=O)/C=C/c1ccc(SC)cc1)c1c(N)n(Cc2ccccc2)c(=O)[nH]c1=O	.	.	i	.	.	.	.	.	.	.	.
CC(C)(C)c1nnc(NS(=O)(=O)c2cc(Cl)ccc2Cl)s1	5	-3	6	-13	-5	-6	.	.	.	.	.
C[C@@H]1CN([C@H](C)CO)C(=O)CCCn2nncc2CO[C@H]1CN(C)C	.	.	11	.	.	.	.	.	.	.	.
CCCCC(=O)OCC(=O)c1ccc(OCC)cc1	40	55*	9	-3	-1	51*	20	36	80*	64*	46
COc1ccc(NC(=O)C2(C)Cc3c(-c4cccc(NC(C)=O)c4)ccnc3O2)cn1 (stereo not drawn)	.	.	4	.	.	.	.	.	.	.	.
O=C(NCc1cccc(Cl)c1)C1Cc2c(-c3ccccc3)ccnc2O1 (stereo not drawn)	.	.	21	.	.	.	.	.	.	.	.
Clc1ccccc1-c1nc2ccccc2[nH]1	19	24	-37	4	-9	38	.	.	.	.	.
Cc1ccc(/C=C/C2=NN(C)C(=O)CC2)cc1	76*	3	19	-7	0	86*	75*	81*	98*	93*	62*
CCOC(=O)c1ccc2nc(NC(=O)c3ccco3)sc2c1	85*	93*	i	0	4	90*	6	46	78*	51*	12
O=C1OC(c2ccccc2)=C/C1=C/c1cccs1	38	59*	11	-12	1	57*	24	37	46	35	20
